Hits are enriched below; roughly 1.2% of the tested compounds scored in any of these assays.
CAL PDZ FP-1 – untagged CAL PDZ binding inhibitors, primary screen, biochemical, fluorescence polarization, HTS; Golgi-associated PDZ and coiled-coil motif-containing protein (Homo sapiens), Q9HD26; inhibition, % at 24.9 µM; 0.92% of 300,000 active; purified CAL PDZ, TMR-peptide fluorescence polarization, 1 h; AID 602252, 2012;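 active = mean inhibition of at least 30% with at least half of replicates also reaching 30%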
ARNT-TACC3 inh – disruptors of ARNT/TACC3 protein interaction, primary screen, biochemical, AlphaScreen, single concentration; Transforming acidic coiled-coil-containing protein 3 (Homo sapiens), Q9Y6A5; AlphaScreen His-ARNT PAS-B/GST-TACC3 binding, luminescence; TACC3 fragment carries E629A point mutation; inhibition, % at 9.99 µM; 0.66% of 390,000 active;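 active = mean inhibition of replicates at least 50% and at least half of replicates each reaching 50%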
CAL PDZ FP-2 – CAL PDZ peptide-binding inhibitors, primary screen, biochemical, fluorescence polarization, Cer-tagged CAL PDZ, HTS; AID 504414, 2011; 0.02% of 330,000 active; purified CAL PDZ, TMR-peptide fluorescence polarization, 1 h; inhibition, % at 20 µM;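 active = highest replicate inhibition of at least 40%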
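material = purified tagged CAL PDZ domain construct (CerCALP) | compound dosing = 20 µM, one dose | times = 1 h at RT | measured by = fluorescence polarization from S- and P-plane intensities, G-factor corrected | read-out = inhibition from polarization loss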
A number is an active result; – = inactive; · = not tested or not shown; + = active, no number; ! = a repeat was not active.

SMILES	CAL PDZ FP-1	ARNT-TACC3 inh	CAL PDZ FP-2
N#CCc1nn(-c2ccccc2)c2ncnc(N)c12	103.3	–	–
CCN(CC)C(=O)Cn1cc(C(=O)C(=O)N2CCCc3ccccc32)c2ccccc21	–	–	–
O=C(CSc1ccccc1)N1CCCC(Nc2ccccc2)C1 (stereo not drawn)	60.9	–	–
CC(C)Oc1ccc(C2CC(=O)N(c3cccc(/C=C/C(=O)O)c3)C2=O)cc1 (stereo not drawn)	–	+	–
CNC(=S)NNC(=O)c1cccn(Cc2cccc(C(F)(F)F)c2)c1=O	–	–	–
COc1cc(OC)c(OC)cc1/C=N/NC(=O)c1ccc2nc[nH]c2c1	–	–	–
O=[N+]([O-])c1ccc(O)c(/C=N/Nc2ccc(Cl)nn2)c1	–	58	–
CCN(CC)CCCN1C(=O)C(O)=C(C(=O)c2ccco2)C1c1ccc(OC(C)C)cc1 (stereo not drawn)	87.8	–	–
O=C(CSc1ccc2nnc(-c3ccccn3)n2n1)NCc1ccco1	·	61	–
Cc1ccc(C)c(S(=O)(=O)N2CCCOC2CNC(=O)C(=O)NCc2ccco2)c1 (stereo not drawn)	–	–	–
CC1=NN(c2ccc(S(=O)(=O)O)cc2Cl)C(=O)C1	–	–	–
Cc1ccc(S(=O)(=O)NC(CC(C)C)C(=O)Oc2ccc3c4c(c(=O)oc3c2)CCC4)cc1 (stereo not drawn)	–	–	–
C[C@@H]1CN([C@@H](C)CO)C(=O)c2cc(-c3ccccc3)cnc2O[C@H]1CN(C)C(=O)C1CCOCC1	·	–	·
O=C(COC(=O)Cc1ccc(S(=O)(=O)N2CCOCC2)s1)Nc1ccc(F)cc1F	44.8	–	–
O=[N+]([O-])c1ccc(O)c(-c2nn[nH]n2)c1	–	64	–
Cc1ccc(O)c(NC(=O)c2cc(-c3ccccc3)on2)c1	·	–	–
COc1cccc(NC(=O)c2cccc(C(=O)Nc3cccc(OC)c3)c2)c1	–	–	–
CCOC(=O)CNC(=O)CSc1nnc(Cn2cnc3ccccc32)n1C	+	–	–
CN1C(=O)c2cc(NC(=O)c3cccc(F)c3)ccc2OC[C@@H]2O[C@@H](CC(=O)NCc3ccccc3Cl)CC[C@@H]21	·	–	·
CC(=O)OCC(=O)C1(O)CCC2C3CC(F)C4=CC(=O)CCC4(C)C3C(O)CC21C (stereo not drawn)	86	–	–
COc1ccc(N=C(N)SCc2ccccn2)cc1	·	55	–
COc1ccc2c(n1)Sc1nc3ccccc3nc1N2	–	8.9	–
CC(=O)N(C)C[C@@H]1Oc2ncc(-c3ccc(C(=O)N(C)C)cc3)cc2C(=O)N([C@@H](C)CO)C[C@H]1C	·	–	·
COc1ccc2cc(C(=O)C3CCCN(C(=O)CSc4nnc(C)o4)C3)ccc2c1 (stereo not drawn)	–	·	–
CO[C@H]1CN(C)C(=O)c2ccc(NS(=O)(=O)C3CCCCC3)cc2OC[C@@H](C)NC[C@H]1C	·	–	·
SMILES	CAL PDZ FP-1	ARNT-TACC3 inh	CAL PDZ FP-2
CO[C@@H]1CC[C@@H]2CCN(C)C(=O)[C@@H](C)CN(C)C(=O)c3cccc(C#N)c3OC[C@H]1O2	·	–	·
O=C(C[C@H]1CC[C@H]2NC[C@@H](O)COC[C@@H]2O1)NCCN1CCCCC1	·	–	·
O=C(CCSc1nnc(-c2ccncc2)o1)Nc1ccccc1	–	–	–
O=C(NC(Cc1ccccc1)C(=O)O)c1ccccc1 (stereo not drawn)	–	–	–
O=C(C1CCN(S(=O)(=O)c2cccc3cccnc23)CC1)N1CCN(Cc2ccccc2)CC1	–	–	–
Cc1ccccc1NC(=O)COC(=O)CNC(=O)c1sc2ccccc2c1Cl	–	–	–
Cc1cccc(C(=O)Nc2cccc(C(=O)N/N=C/c3ccncc3)c2)c1	–	–	–
CCN(CC)c1ccc(/C=N/NC(=O)OC)c(O)c1	·	–	–
COC(=O)Cc1[nH]n(-c2nc3ccccc3s2)c(=O)c1C(C)=O	–	–	–
COc1ccc(CC2=C(O)c3ccccc3C(=O)C2=O)cc1	–	–	–
CC(=O)N(C)C[C@H]1Oc2cc(-c3ccc(C#N)cc3)ccc2S(=O)(=O)N([C@H](C)CO)C[C@@H]1C	·	–	·
COc1cccc(NC(=O)CN(C)CC(=O)Nc2ccc(Br)cc2)c1	47	–	–
C[C@H]1CN([C@@H](C)CO)C(=O)c2cccc(NS(=O)(=O)c3ccc(F)cc3)c2O[C@@H]1CN(C)S(=O)(=O)c1cccs1	·	–	·
O=[N+]([O-])c1ccc(S(=O)(=O)N2CCSC2c2ccco2)cc1 (stereo not drawn)	–	–	–
Oc1cccc(/C=N/Nc2ccc(Cl)nn2)c1	–	–	–
O=[N+]([O-])c1ccc(Oc2cccc3cccnc23)c([N+](=O)[O-])c1	–	+	–
O=C(c1cc2ccccc2cc1O)N1CCN(c2ccccn2)CC1	–	–	–
COC(Cc1n[nH]c(=S)n1-c1ccc(Cl)cc1)OC	–	51	–
Cc1cc(CN(C)C(=O)C2CCC(=O)N(CCc3ccccc3)C2)n[nH]1 (stereo not drawn)	35	–	–
CCCCC(=O)NC(c1ccccc1)c1ccc2cccnc2c1O (stereo not drawn)	·	–	–
CCn1ccnc1CN(C)C(=O)C1CCC(=O)N(CCc2cccc(F)c2)C1 (stereo not drawn)	–	–	–
Cc1cc(CNC(=S)Nc2ccc(S(=O)(=O)Nc3ncccn3)cc2)nn1C	–	·	–
O=C(CSc1ccc(-c2cccnc2)nn1)c1ccc([N+](=O)[O-])cc1	–	–	–
CCCc1cc(CNC(=O)C2CCC(=O)N(CCc3cccc(F)c3)C2)on1 (stereo not drawn)	35	–	–
CNC(=O)c1c(Cl)cnn1-c1ccc(C)cc1	–	–	–
SMILES	CAL PDZ FP-1	ARNT-TACC3 inh	CAL PDZ FP-2
O=C(O)c1ccc(/C=N/NC(=O)c2cc3ccccc3cc2O)cc1	46	–	–
Cc1ccc(S(=O)(=O)N(C)C[C@@H]2Oc3ccc(NC(=O)Cn4cnnn4)cc3C(=O)N([C@@H](C)CO)C[C@H]2C)cc1	–	+!	–
Cc1cc(NC(=O)c2cc(-c3ccccc3)on2)no1	–	–	–
Cc1ccc(-c2csc3ncnc(SCC(=O)NCC4CCCO4)c23)cc1 (stereo not drawn)	33	·	–
COc1ccc(NS(=O)(=O)c2c(C)cc(C)cc2C)cc1	–	–	–
CCC(C)(C(=O)NC1CCCC1)N(C(=O)CC1NC(=O)NC1=O)c1ccc(C)cc1 (stereo not drawn)	60.5	–	–
O=C1O[C@@H](c2ccccc2)[C@@H](c2ccccc2)N2[C@@H](c3ccccc3OCCO)[C@]3(C(=O)Nc4ccc(C#CCCO)cc43)[C@@H](C(=O)O)[C@H]12	·	–	·
CCCN(C)C[C@H]1OCCCC[C@H](C)Oc2ccc(NS(=O)(=O)c3ccc(OC)cc3)cc2C(=O)N([C@H](C)CO)C[C@H]1C	·	–	·
C=CCNC(=O)/C(=C\c1ccco1)NC(=O)c1ccco1	64.8	–	–
CCCNC(=O)C[C@@H]1CC[C@@H]2[C@H](COc3ccc(NC(=O)CCC)cc3C(=O)N2C)O1	·	–	·
C/C(=N\NC(=O)Cc1cc(=O)[nH][nH]1)c1cccc([N+](=O)[O-])c1	–	–	–
CCOc1ccc(CCNC(=O)Cn2c(-c3nonc3N)nc3ccccc32)cc1OCC	–	–	–
CN(C)c1nc(N/N=C/c2ccccc2O)nc(Nc2ccc(F)cc2)n1	–	47	–
CCn1nc(C(=O)Nc2cc(Cl)ccc2-n2cncn2)c2ccccc2c1=O	57.6	–	–
